According to ChEMBL document CHEMBL4152376, “Optimization of 8-Hydroxyquinolines as Inhibitors of Catechol O-Methyltransferase” (J Med Chem, 2018):
pIC50: −log10 of the molar value.

Columns and labels:
[1] = molecular target: T1, Catechol O-methyltransferase (Homo sapiens, UniProt P21964); assay: Inhibition of c-terminal hexa-His tagged human MB-COMT (unknown origin)
T1 sequence (P21964 whole entry): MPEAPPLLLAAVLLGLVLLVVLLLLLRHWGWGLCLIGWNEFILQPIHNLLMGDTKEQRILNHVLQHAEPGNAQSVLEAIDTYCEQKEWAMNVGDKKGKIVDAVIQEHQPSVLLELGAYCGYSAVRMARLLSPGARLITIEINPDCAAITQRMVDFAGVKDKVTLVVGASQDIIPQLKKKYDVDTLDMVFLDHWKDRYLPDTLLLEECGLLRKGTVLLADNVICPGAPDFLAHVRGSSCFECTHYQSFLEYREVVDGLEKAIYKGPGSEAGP

[2] = Clearance in rat hepatocytes assessed as per million cells; assay type: ADME, cell-based, Hepatocyte; conditions: read-out: CLH
[3] = molecular target: T1, Catechol O-methyltransferase; assay: Inhibition of c-terminal hexa-His tagged human S-COMT expressed in HEK293-6E cell membrane homogenate using 7,8-dihydroxy-4-methylcoumarin as substrate after 1 hr in presence of SAM by MTase glo methyltransferase assay
Procedure, shortened: (§1)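 His6-tagged S-COMT (human or rat), expressed in 293-6E cells and purified by Ni-NTA and size exclusion, 1 ng per well. 20 µM SAM and 10 µM 7,8-dihydroxy-4-methylcoumarin in pH 6.9 Tris/MgCl2/DTT buffer, 1.5% DMSO. 1 h at 37 °C, then MTase-Glo luminescence read against a SAH standard curve. […] 4-parameter IC50; triplicate wells, three runs.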

[4] = Plasma concentration C57BL/6J mouse at 10 mg/kg, ip measured at 1 hr post dose; assay type: ADME, organism-based
Procedure, shortened: (§2)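 Male C57BL/6J mice (8 weeks), single ip injection of 10 mg/kg suspended in 0.1% Tween80/0.1% antifoam/1% methylcellulose at 10 mL/kg. Two mice per timepoint; at 1 h, plasma separated at 4 °C and brain homogenized in 4 volumes PBS pH 7.4. Total brain and plasma levels measured.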

[5] = Drug uptake in brain of C57BL/6J mouse at 10 mg/kg, ip measured at 1 hr post dose; assay type: ADME, organism-based; conditions: for concentration at 1 h: C57BL/6J, brain, read-out: Drug uptake; for Drug uptake: in vivo, 1 h, BLD = below limit of detection; procedure, shortened: as §2
[6] = molecular target: T1, Catechol O-methyltransferase; assay: Inhibition of c-terminal hexa-His tagged human MB-COMT expressed in HEK293 cell membrane homogenate using norepinephrine as substrate after 1 hr in presence of SAM by MTase glo methyltransferase assay
Procedure, shortened: (§3)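 Membrane homogenate of HEK293 cells expressing C-terminal His6 MB-COMT (human about 7 ng, rat about 4 ng per well, protein by Bradford […]). 20 µM SAM and 7 µM norepinephrine in 50 mM Tris, 5–10 mM MgCl2, 2.5 mM DTT, pH 6.9, final DMSO 1.5%. 1 h at 37 °C, then MTase-Glo luminescence. […] 4-parameter IC50 fit; triplicate points, three experiments.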

[7] = Efflux ratio of permeability in MDCK cells; assay type: ADME, cell-based, Canis lupus familiaris; conditions: dog
Procedure, shortened: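 Efflux ratio taken as […] transport across P-glycoprotein-expressing MDCK cells.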

[8] = Half life in rat at 1 mg/kg, iv or 3/10 mg/kg, po; assay type: ADME, organism-based; conditions: in vivo
Procedure, shortened: (§4)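 Rat pharmacokinetics after a 1 mpk iv dose (n=3) and a 3 or 10 mpk oral dose (n=3).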

Rattus norvegicus [9] = assay: Oral bioavailability in rat at 3/10 mg/kg; assay type: ADME, organism-based; conditions: in vivo; procedure, shortened: as §4
[10] = Fraction unbound in rat plasma by equilibrium dialysis; assay type: ADME, cell-free
Procedure, shortened: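 Percent free drug in mouse or rat plasma, measured by equilibrium dialysis.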

Rattus norvegicus [11] = assay: Volume of distribution at steady state in rat at 1 mg/kg, iv or 3/10 mg/kg, po; assay type: ADME, organism-based; conditions: in vivo; procedure, shortened: as §4
[12] = Unbound drug level in brain of Sprague-Dawley rat at 10 mg/kg, po after 4 hrs by ES-UPLC analysis; assay type: ADME, organism-based; conditions: in vivo
Procedure, shortened: (§5)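 Sprague Dawley rats given 10 mg/kg po; CSF, plasma and brain collected at 4 h. Drug measured in CSF; free plasma and brain levels computed from total levels using plasma protein and brain tissue binding fractions. Free CSF derived from CSF binding by equilibrium dialysis with pooled rat CSF. Ratios taken from these values.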

[13] = Ratio of drug level in CSF of Sprague-Dawley rat to unbound brain concentration in Sprague-Dawley rat at 10 mg/kg, po after 4 hrs by ES-UPLC analysis; assay type: ADME, organism-based; conditions: in vivo; procedure, shortened: as §5
[14] = Unbound plasma concentration in Sprague-Dawley rat 10 mg/kg, po after 4 hrs by ES-UPLC analysis; assay type: ADME, organism-based; conditions: in vivo; procedure, shortened: as §5
[15] = molecular target: T2, Catechol O-methyltransferase (Rattus norvegicus, UniProt P22734); assay: Inhibition of c-terminal hexa-His tagged rat MB-COMT expressed in HEK293 cell membrane homogenate using norepinephrine as substrate after 1 hr in presence of SAM by MTase glo methyltransferase assay; procedure, shortened: as §3
T2 sequence (P22734 whole entry): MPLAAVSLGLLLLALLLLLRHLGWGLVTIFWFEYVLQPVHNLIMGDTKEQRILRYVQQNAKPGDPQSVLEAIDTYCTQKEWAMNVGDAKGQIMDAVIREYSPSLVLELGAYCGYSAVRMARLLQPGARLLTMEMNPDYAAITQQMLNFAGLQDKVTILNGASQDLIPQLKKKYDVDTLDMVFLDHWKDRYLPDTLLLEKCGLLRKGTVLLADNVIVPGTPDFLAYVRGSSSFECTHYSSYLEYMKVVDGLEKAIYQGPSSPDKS

[16] = molecular target: T2, Catechol O-methyltransferase; assay: Inhibition of c-terminal hexa-His tagged rat S-COMT expressed in HEK293-6E cell membrane homogenate using 7,8-dihydroxy-4-methylcoumarin as substrate after 1 hr in presence of SAM by MTase glo methyltransferase assay; procedure, shortened: as §1
[17] = Drug level in CSF of Sprague-Dawley rat at 10 mg/kg, po after 4 hrs by ES-UPLC analysis; assay type: ADME, organism-based, Cerebrospinal fluid; conditions: read-out: Drug uptake; procedure, shortened: as §5
[18] = Ratio of drug level in CSF of Sprague-Dawley rat to unbound plasma concentration in Sprague-Dawley rat at 10 mg/kg, po after 4 hrs by ES-UPLC analysis; assay type: ADME, organism-based; conditions: in vivo; procedure, shortened: as §5
Rattus norvegicus [19] = assay: In vivo inhibition of COMT in Sprague-Dawley rat assessed as HVA levels in CSF at 10 mg/kg, po measured at 4 hrs post dose by LC-MS analysis relative to control; assay type: functional; set-up: scale not given: the % may be the effect or the level left
Procedure, shortened: (§6)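 Male Sprague Dawley rats (176–200 g on arrival) dosed orally at 10 mg/kg in Tween80/antifoam/methylcellulose suspension, 10 mL/kg, vehicle group as control (n=5–10). At 4 h under isoflurane, CSF drawn from cisterna magna. HVA and DOPAC quantified by LC-MS against standards in 0.01 M perchloric acid/aCSF with d5 internal standards. Reported as % of vehicle.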

Rattus norvegicus [20] = assay: In vivo inhibition of COMT in Sprague-Dawley rat assessed as DOPAC levels in CSF at 10 mg/kg, po measured at 4 hrs post dose by LC-MS analysis relative to control; assay type: functional; procedure, shortened: as §6

Compound | hepatocyte CLint [2] [µL/min/1e6 cells] | pIC50 [3] | concentration at 1 h [4] [ng/mL] | concentration at 1 h [5] [ng/g] | pIC50 [6] | also measured
O=S(=O)(O)c1ccc(O)c2ncccc12 | – | – | – | – | – | pIC50 [1]: 5.20
O=S(=O)(c1ccc(O)c2ncccc12)N1CCCC1 | 177 | 5.70 | 68 | 10.5 | 8.10 | –
COc1ccc(S(=O)(=O)N2CCCC2)c2cccnc12 | – | – | – | – | < 5.00 | –
CCS(=O)(=O)c1ccc(O)c2ncccc12 | 39 | 5.80 | 250 | 11 | 7.30 | –
Cc1ccc(C(=O)c2ccc(O)c3ncccc23)cc1 | – | – | – | – | 5.40 | –
O=S(=O)(c1cc(Cl)c(O)c2ncccc12)N1CCCC1 | 14 | 5.50 | 16200 | 1150 | 8.00 | efflux ratio [7]: 0.4; half-life [8]: 8.6 h; F (Rattus norvegicus [9]): 33%; Fu [10]: 0.5; Vdss (Rattus norvegicus [11]): 0.8 L/kg
Cc1ccc(S(=O)(=O)c2cc(C(F)(F)F)c(O)c3ncccc23)cc1 | – | < 5.00 | – | – | < 5.00 | –
O=S(=O)(c1ccc(C(F)(F)F)cc1)c1ccc(O)c2ncccc12 | 46 | 5.90 | 3540 | – | 7.20 | Drug uptake [5]: Bld
O=S(=O)(c1ccc(O)c2ncccc12)C1CCCC1 | – | 6.30 | 173 | – | 8.20 | half-life [8]: 0.18 h; F (Rattus norvegicus [9]): 24%; Drug uptake [5]: Bld; Fu [10]: 0.5; Vdss (Rattus norvegicus [11]): 1.8 L/kg
O=S(=O)(c1ccc(O)c2ncccc12)N1CCC(c2ccc(F)cc2)C1 (stereo not drawn) | 255 | – | – | – | 8.50 | –
Cc1ccc(S(=O)(=O)c2cc(O)c3ncccc3c2)cc1 | – | – | – | – | – | pIC50 [1]: 5.80
Cc1ccc(S(=O)(=O)c2cc(Br)c(O)c3ncccc23)cc1 | – | < 5.00 | – | – | 5.90 | –
O=C(c1ccc(O)c2ncccc12)N1CCCC1 | – | – | – | – | < 5.00 | –
Cc1ccc(S(=O)(=O)c2ccc(O)c3ncccc23)cc1 | – | 6.30 | – | – | 7.70 | pIC50 [1]: 7.70
Cc1cc(S(=O)(=O)N2CCCC2)c2cccnc2c1O | 103 | 5.50 | 576 | 55 | 7.70 | –
O=S(=O)(c1ccc(F)cc1)c1cc(Cl)c(O)c2ncccc12 | 4 | < 5.00 | 16600 | 5660 | 6.70 | efflux ratio [7]: 0.8; half-life [8]: 8.9 h; F (Rattus norvegicus [9]): 23%; Fu [10]: 0.5; Vdss (Rattus norvegicus [11]): 0.23 L/kg
Cc1ccc(-c2ccc(O)c3ncccc23)cc1 | – | – | – | – | 6.60 | –
O=S(=O)(c1cc(Cl)c(O)c2ncccc12)C1CCCC1 | 18 | 5.10 | 14700 | 2790 | 7.70 | Drug uptake(free) [12]: 5.6 nM; half-life [8]: 11 h; F (Rattus norvegicus [9]): 37%; Ratio [13]: 64; Cp(f) [14]: 32 nM; pIC50 [15]: > 9.00; pIC50 [16]: < 5.00; concentration at 4 h [17]: 358 nM; Ratio [18]: 11; Activity (Rattus norvegicus [19]): 97%; Fu [10]: 0.5; Vdss (Rattus norvegicus [11]): 0.3 L/kg; CSF DOPAC level (% of vehicle) (Rattus norvegicus [20]): 213%
O=S(=O)(c1cc(C(F)(F)F)c(O)c2ncccc12)C1CCCC1 | – | < 5.00 | – | – | < 5.00 | –
O=S(=O)(c1ccc(C(F)(F)F)cc1)c1cc(F)c(O)c2ncccc12 | 12 | 5.20 | 2540 | 1090 | 7.10 | efflux ratio [7]: 1.1; half-life [8]: 3.5 h; F (Rattus norvegicus [9]): 66%; Fu [10]: 0.6; Vdss (Rattus norvegicus [11]): 3.8 L/kg
Cc1ccc(S(=O)(=O)c2cc(F)c(O)c3ncccc23)cc1 | 36 | 6.30 | 1740 | 518 | 8.20 | half-life [8]: 0.26 h; F (Rattus norvegicus [9]): 34%; Vdss (Rattus norvegicus [11]): 1.2 L/kg
Oc1cccc2cccnc12 [OXYQUINOLINE] | – | – | – | – | 5.80 | pIC50 [1]: 5.50
